How the values were obtained:
[1] = system: cytokine production by OVA stimulated splenocytes; experiment: Mouse splenocyte cytokine assay; type: cell-based; details: for inhibiting TH2 cytokine production compared with dexamethasone (in words): IL-5, IL-13, 10 nM (Figure 9)
Method in brief: (§1)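 Female Balb-C mice (6–8 weeks) were immunized s.c. weekly for four weeks with 25 µg OVA adsorbed to 1 mg alum in 200 µl PBS. Splenocytes were strained and resuspended at 1.3×10^6 cells/mL in RPMI-1640, then given test material in DMSO plus OVA. Replicate control wells held DMSO or DMSO+OVA. Supernatant cytokines were read by sandwich ELISA at 450 nm against standards in each replicate assay. Viability was checked by trypan blue count.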

IL-5 production = IL-5 production by OVA stimulated mouse splenocytes; type: cell-based; details: pure compounds or fractions
Method in brief: as §1

CC(C)C(=O)O[C@H]1[C@H](C)OC(=O)[C@@H](NC(=O)c2cccc(NC=O)c2O)[C@@H](C)OC(=O)[C@@H]1Cc1ccccc1 [compound 2]
inhibiting TH2 cytokine production compared with dexamethasone (in words) [1]: as effective as dexamethasone

CCCCCC[C@H]1C(=O)O[C@H](C)[C@H](NC(=O)c2cccc(NC=O)c2O)C(=O)O[C@@H](C)[C@@H]1OC(=O)c1ccccc1 [compound 7]
inhibiting TH2 cytokine production compared with dexamethasone (in words) [1]: as effective as dexamethasone

C[C@@H]1OC(=O)[C@@H](NC(=O)c2cccc(NC=O)c2O)[C@@H](C)OC(=O)[C@H](Cc2ccccc2)[C@H]1O [compound 10]
suppression of IL-5 production (in words) (IL-5 production): low micromolar | suppression of cytokine production by OVA stimulated splenocytes (in words) [1]: low micromolar

Reference: article PMC2735501 (Journal of medicinal chemistry, 2009)
